# Data from ChEMBL document CHEMBL1629441, “Synthesis, in vitro and in vivo biological evaluation, and comprehensive understanding of structure-activity relationships of dipeptidyl boronic acid proteasome inhibitors constructed from β-amino acids” (J Med Chem, 2010).
# Test: Inhibition of human 20S proteasome chymotrypsin-like activity by fluorimetric assay
# Details: read-out: IC50
# Method in brief: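 Human 20S proteasome preincubated with test compound, then Suc-Leu-Leu-Val-Tyr-AMC hydrolysis monitored 1 h at 37 °C by fluorescence (excitation 360 nm, 465 nm). Buffer pH 7.5: 20 mM Tris, 1 mM DTT, 10% glycerol, 0.02% (w/v) SDS; DMSO 3% (v/v) final. IC50 from five concentrations, each in duplicate; bortezomib standard.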
row,SMILES,IC50
1,COc1ccccc1C(CC(=O)N[C@@H](CC(C)C)B(O)O)NC(=O)c1cccnc1 (stereo not given in full),87 nM
2,CC(C)C[C@H](NC(=O)CC(NC(=O)c1cccnc1)c1cccc([N+](=O)[O-])c1)B(O)O (stereo not given in full),26.9 nM
3,CC(C)C[C@H](NC(=O)CC(NC(=O)c1cccnc1)c1ccc([N+](=O)[O-])cc1)B(O)O (stereo not given in full),7300 nM
4,Cc1ccccc1C(CC(=O)N[C@@H](CC(C)C)B(O)O)NC(=O)c1cccnc1 (stereo not given in full),1250 nM
5,O=C(CC(NC(=O)c1ccccc1)c1cccc(F)c1)N[C@@H](Cc1ccccc1F)B(O)O (stereo not given in full),301 nM
6,O=C(CC(NC(=O)c1ccccc1)c1cccc(Cl)c1)N[C@@H](Cc1ccccc1)B(O)O (stereo not given in full),1620 nM
7,Cc1cccc(C[C@H](NC(=O)CC(NC(=O)c2ccccc2)c2cccc(F)c2)B(O)O)c1 (stereo not given in full),120 nM
8,O=C(CC(NC(=O)c1ccccc1)c1cccc(F)c1)N[C@@H](Cc1ccc(F)cc1)B(O)O (stereo not given in full),75.8 nM
9,CCCC[C@H](NC(=O)CC(NC(=O)c1ccccc1)c1cccc(Cl)c1)B(O)O (stereo not given in full),316 nM
10,O=C(CC(NC(=O)c1ccccc1)c1cccc(Cl)c1)N[C@@H](Cc1ccccc1F)B(O)O (stereo not given in full),371 nM
11,COc1cccc(C(CC(=O)N[C@@H](Cc2ccccc2)B(O)O)NC(=O)c2cccnc2)c1 (stereo not given in full),1090 nM
12,COc1cccc(C(CC(=O)N[C@@H](Cc2cccc(C)c2)B(O)O)NC(=O)c2cccnc2)c1 (stereo not given in full),1770 nM
13,COc1cccc(C(CC(=O)N[C@@H](Cc2ccc(F)cc2)B(O)O)NC(=O)c2cccnc2)c1 (stereo not given in full),63 nM
14,CC(C)C[C@H](NC(=O)CC(NC(=O)c1ccccc1)c1ccccc1)B(O)O (stereo not given in full),39.8 nM
15,Cc1ccc(C(CC(=O)N[C@@H](CC(C)C)B(O)O)NC(=O)c2ccccc2)cc1 (stereo not given in full),26.3 nM
16,COc1ccc(C(CC(=O)N[C@@H](CC(C)C)B(O)O)NC(=O)c2ccccc2)cc1 (stereo not given in full),32.8 nM

# More lines, in order of falling IC50, values ahead:
row,IC50,SMILES
1,1480 nM,CCCC[C@H](NC(=O)CC(NC(=O)c1cccnc1)c1cccc(OC)c1)B(O)O (stereo not given in full)
2,1250 nM,CCCC[C@H](NC(=O)CC(NC(=O)c1ccccc1)c1cccc(F)c1)B(O)O (stereo not given in full)
3,1200 nM,O=C(CC(NC(=O)c1ccccc1)c1cccc(F)c1)N[C@@H](Cc1ccccc1)B(O)O (stereo not given in full)
4,1150 nM,Cc1ccc(C[C@H](NC(=O)CC(NC(=O)c2ccccc2)c2cccc(Cl)c2)B(O)O)cc1 (stereo not given in full)
5,930 nM,COc1cccc(C(CC(=O)N[C@@H](Cc2ccc(C)cc2)B(O)O)NC(=O)c2cccnc2)c1 (stereo not given in full)
6,602 nM,COc1cccc(C(CC(=O)N[C@@H](Cc2ccccc2F)B(O)O)NC(=O)c2cccnc2)c1 (stereo not given in full)
7,501 nM,Cc1ccc(C[C@H](NC(=O)CC(NC(=O)c2ccccc2)c2cccc(F)c2)B(O)O)cc1 (stereo not given in full)
8,194 nM,O=C(CC(NC(=O)c1ccccc1)c1cccc(Cl)c1)N[C@@H](Cc1ccc(F)cc1)B(O)O (stereo not given in full)
9,190 nM,CC(C)C[C@H](NC(=O)CC(NC(=O)c1cccc2c1CCCC2)c1cccc(Cl)c1)B(O)O (stereo not given in full)
10,158 nM,COc1cccc(C(CC(=O)N[C@@H](CC(C)C)B(O)O)NC(=O)c2cccc3c2CCCC3)c1 (stereo not given in full)
11,131 nM,O=C(CC(NC(=O)c1ccccc1)c1cccc(F)c1)N[C@@H](Cc1cccc(F)c1)B(O)O (stereo not given in full)
12,117 nM,CC(C)C[C@H](NC(=O)CC(NC(=O)c1ccc2ccccc2c1)c1cccc(Cl)c1)B(O)O (stereo not given in full)
13,97.7 nM,CC(C)C[C@H](NC(=O)CC(NC(=O)c1cnccn1)c1cccc(Cl)c1)B(O)O (stereo not given in full)
14,89.1 nM,COc1cccc(C(CC(=O)N[C@@H](Cc2cccc(F)c2)B(O)O)NC(=O)c2cccnc2)c1 (stereo not given in full)
15,50.1 nM,Cc1cccc(C(CC(=O)N[C@@H](CC(C)C)B(O)O)NC(=O)c2cccnc2)c1 (stereo not given in full)
16,28.1 nM,COc1cccc(C(CC(=O)N[C@@H](CC(C)C)B(O)O)NC(=O)[C@H]2CCCc3ccccc32)c1 (stereo not given in full)
17,21.8 nM,CC(C)C[C@H](NC(=O)CC(NC(=O)[C@H]1CCCc2ccccc21)c1cccc(Cl)c1)B(O)O (stereo not given in full)
18,20.8 nM,CC(C)C[C@H](NC(=O)CC(NC(=O)c1ccccc1)c1ccc(Cl)cc1)B(O)O (stereo not given in full)
19,19 nM,COc1cccc(C(CC(=O)N[C@@H](CC(C)C)B(O)O)NC(=O)c2cccnc2)c1 (stereo not given in full)
